In ChEMBL document CHEMBL1125082, “Synthesis and antimalarial activity of (+)-deoxoartemisinin” (J Med Chem, 1990):
In brackets after ≈: the same amount, converted by molar mass.

What was measured:
Plasmodium falciparum [1] = experiment: In vitro antimalarial activity against chloroquine-resistant Plasmodium falciparum W2 (Indochina); assay type: functional, organism-based
Outline: (§1)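 Semiautomated microdilution over a 64-fold dilution range, with DMSO stock diluted in medium with 10% plasma. Parasites at 0.5% parasitemia and 1.5% hematocrit, 37°C under 5% O2/5% CO2/90% N2 for 24 h. Tritiated hypoxanthine added for a further 18–20 h and incorporation read by scintillation. IC50 from nonlinear regression of concentration–response curves.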

Plasmodium falciparum [2] = experiment: In vitro antimalarial activity against mefloquine-resistant Plasmodium falciparum D6 (Sierra Leone); assay type: functional, organism-based; outline: as §1
Plasmodium berghei [3] = experiment: Antimalarial activity against Plasmodium berghei infected mice (Mus musculus) at 320 mg/kg dose; active in 2 of 5; assay type: functional
Outline: (§2)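 Mice infected intraperitoneally on day 0 with 5.98×10^5 P. berghei-parasitized cells. A single subcutaneous dose in peanut oil was given on day 3, at 640, 320, 160, 80, 40 or 20 mg/kg. Blood films were taken on day 6, then every 7 days to day 60. Mice surviving 60 days counted as cured. Activity meant survival over twice that of infected untreated controls.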

Plasmodium berghei [4] = experiment: Antimalarial activity against Plasmodium berghei infected mice (Mus musculus) at 640 mg/kg dose; n=5; assay type: functional; outline: as §2
Plasmodium berghei [5] = experiment: Antimalarial activity against Plasmodium berghei infected mice (Mus musculus) at 40 mg/kg dose; n=5; assay type: functional; outline: as §2
Plasmodium berghei [6] = experiment: Antimalarial activity against Plasmodium berghei infected mice (Mus musculus) at 20 mg/kg dose; n=5; assay type: functional; outline: as §2
Plasmodium berghei [7] = experiment: Antimalarial activity against Plasmodium berghei infected mice (Mus musculus) at 160 mg/kg dose; active in 2 of 5; assay type: functional; outline: as §2
Plasmodium berghei [8] = experiment: Antimalarial activity against Plasmodium berghei infected mice (Mus musculus) at 80 mg/kg dose;n=5; assay type: functional; outline: as §2
Plasmodium berghei [9] = experiment: Antimalarial activity against Plasmodium berghei infected mice (Mus musculus) at 320 mg/kg dose; n=5; assay type: functional; outline: as §2
Plasmodium berghei [10] = experiment: Antimalarial activity against Plasmodium berghei infected mice (Mus musculus) at 160 mg/kg dose; n=5; assay type: functional; outline: as §2

Compound	IC50 (Plasmodium falciparum [1]) [ng/mL]	IC50 (Plasmodium falciparum [2]) [ng/mL]	No. of mice cured (Plasmodium berghei [3])	No. of mice cured (Plasmodium berghei [4])	No. of mice cured (Plasmodium berghei [5])	No. of mice cured (Plasmodium berghei [6])	No. of mice cured (Plasmodium berghei [7])	No. of mice cured (Plasmodium berghei [8])	No. of mice cured (Plasmodium berghei [9])	No. of mice cured (Plasmodium berghei [10])
C[C@@H]1CC[C@H]2[C@@H](C)CO[C@@H]3OC4(C)CC[C@@H]1[C@]32O4 (single isomer, unassigned)	250 (≈ 991 nM)	250 (≈ 991 nM)	–	–	–	–	–	–	–	–
C[C@@H]1CC[C@H]2[C@@H](C)C(O)O[C@@H]3OC4(C)CC[C@@H]1[C@]32OO4 (single isomer, unassigned)	0.04 (≈ 0.141 nM)	0.11 (≈ 0.387 nM)	–	–	–	–	–	–	–	–
C[C@@H]1CC[C@H]2[C@@H](C)CO[C@@H]3OC4(C)CC[C@@H]1[C@]32OO4 (single isomer, unassigned) [DEOXOARTEMISININ]	0.15 (≈ 0.559 nM)	0.58 (≈ 2.16 nM)	2	5	0	0	0	0	–	–
C[C@@H]1CC[C@H]2[C@@H](C)C(=O)O[C@@H]3O[C@@]4(C)CC[C@@H]1[C@]32OO4 [ARTEMISININ]	1.21 (≈ 4.29 nM)	2.33 (≈ 8.25 nM)	–	5	0	0	–	0	0	0
CCO[C@H]1O[C@@H]2O[C@@]3(C)CC[C@H]4[C@H](C)CC[C@@H]([C@H]1C)[C@@]24OO3 [ARTEMOTIL]	0.16 (≈ 0.512 nM)	0.87 (≈ 2.78 nM)	–	–	–	–	–	–	–	–
